Experimental data from ChEMBL document CHEMBL3616432, “(+)-Dehydroabietylamine derivatives target triple-negative breast cancer” (Eur J Med Chem, 2015).
Activity calls are given as the source filed them. The rule behind the calls is not given here.

Experiments:
MDA-MB-231 [1] = test: Antiproliferative activity against human triple-negative MDA-MB-231 cells after 72 hrs by CellTiter-Glo assay; type: functional, cell-based; conditions: MDA-MB-231, 72 h
MDA-MB-231 [2] = test: Antiproliferative activity against human triple-negative MDA-MB-231 cells at 9 uM after 72 hrs by CellTiter-Glo assay; type: functional, cell-based
MCF7 = test: Antiproliferative activity against human ER-positive MCF7 cells after 72 hrs by CellTiter-Glo assay; type: functional, cell-based
[3] = Half life in human microsomes; type: ADME, Microsome
[4] = Half life in mouse microsomes; type: ADME, Microsome
[5] = Intrinsic clearance in human microsomes; type: ADME, Microsome
[6] = Intrinsic clearance in mouse microsomes; type: ADME, Microsome
[7] = Plasma protein binding in human; type: ADME, cell-free; conditions: read-out: PPB (converted)
[8] = Plasma protein binding in mouse; type: ADME; conditions: read-out: PPB (converted)
[9] = Half life in human plasma; type: ADME, cell-free
Procedure, shortened: (§1)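 Compound stability incubated in human or mouse plasma; half-life determined, with known drugs as controls.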

[10] = Half life in mouse plasma; type: ADME, cell-free; procedure, shortened: as §1
[11] = Permeability of the compound at pH 7.4 by PAMPA assay; type: physicochemical; conditions: read-out: permeability
[12] = Apparent permeability from apical to basolateral side in human Caco2 cells; type: ADME, cell-based; conditions: Caco-2
[13] = Apparent permeability from basolateral to apical side in human Caco2 cells; type: ADME, cell-based; conditions: Caco-2
[14] = Efflux ratio of permeability from basolateral to apical side over apical to basolateral side in human Caco2 cells; type: ADME, cell-based; conditions: Caco-2
MDA-MB-231 [15] = test: Cell cycle arrest in human triple-negative MDA-MB-231 cells assessed as accumulation at G0/G1 phase at 8.5 uM after 12 hrs by propidium iodide staining-based flow cytometry (reference value: 48.36%); type: functional
MDA-MB-231 [16] = test: Cell cycle arrest in human triple-negative MDA-MB-231 cells assessed as accumulation at G2/M phase at 8.5 uM after 12 hrs by propidium iodide staining-based flow cytometry (reference value: 20.40%); type: functional
MDA-MB-231 [17] = test: Cell cycle arrest in human triple-negative MDA-MB-231 cells assessed as accumulation at S phase at 8.5 uM after 12 hrs by propidium iodide staining-based flow cytometry (reference value: 31.23%); type: functional
MDA-MB-231 [18] = test: Induction of DNA fragmentation in human triple-negative MDA-MB-231 cells at 8.5 uM by propidium iodide staining-based flow cytometry; type: functional, cell-based; conditions: TDE = time-dependent effect
MDA-MB-231 [19] = test: Induction of apoptosis in human triple-negative MDA-MB-231 cells assessed as necrotic cells after 12 hrs by Annexin V-FITC/propidium iodide staining-based flow cytometry (reference value: 0.1%); type: functional
MDA-MB-231 [20] = test: Induction of apoptosis in human triple-negative MDA-MB-231 cells assessed as late apoptotic cells after 12 hrs by Annexin V-FITC/propidium iodide staining-based flow cytometry (reference value: 3.7%); type: functional
MDA-MB-231 [21] = test: Induction of apoptosis in human triple-negative MDA-MB-231 cells assessed as viable cells after 12 hrs by Annexin V-FITC/propidium iodide staining-based flow cytometry (reference value: 93.1%); type: functional
MDA-MB-231 [22] = test: Induction of apoptosis in human triple-negative MDA-MB-231 cells assessed as early apoptotic cells after 12 hrs by Annexin V-FITC/propidium iodide staining-based flow cytometry (reference value: 3.1%); type: functional
MDA-MB-231 [23] = test: Induction of apoptosis in human triple-negative MDA-MB-231 cells assessed as increase in cleaved PARP level by western blot analysis; type: functional, cell-based; conditions: TDE = time-dependent effect
MDA-MB-231 [24] = test: Induction of apoptosis in human triple-negative MDA-MB-231 cells assessed as increase in DR5 level after 12 hrs by western blot analysis; type: functional, cell-based
MDA-MB-231 [25] = test: Induction of apoptosis in human triple-negative MDA-MB-231 cells assessed as increase in cleaved caspase-8 level after 6 to 12 hrs by western blot analysis; type: functional, cell-based
MDA-MB-231 [26] = test: Induction of apoptosis in human triple-negative MDA-MB-231 cells assessed as increase in cleaved caspase-9 level after 6 to 12 hrs by western blot analysis; type: functional, cell-based
MDA-MB-231 [27] = test: Induction of apoptosis in human triple-negative MDA-MB-231 cells assessed as increase in cleaved caspase-3 level after 6 to 12 hrs by western blot analysis; type: functional, cell-based
MDA-MB-231 [28] = test: Induction of apoptosis in human triple-negative MDA-MB-231 cells assessed as decrease in caspase-7 level after 6 to 12 hrs by western blot analysis; type: functional, cell-based
MDA-MB-231 [29] = test: Induction of apoptosis in human triple-negative MDA-MB-231 cells assessed as cell shrinkage at 16 uM after 6 to 48 hrs by microscopic analysis; type: functional, cell-based
MDA-MB-231 [30] = test: Induction of apoptosis in human triple-negative MDA-MB-231 cells assessed as cell detachment at 16 uM after 6 to 48 hrs by microscopic analysis; type: functional, cell-based
MDA-MB-231 [31] = test: Induction of apoptosis in human triple-negative MDA-MB-231 cells assessed as cell death at 16 uM after 6 to 48 hrs by microscopic analysis; type: functional, cell-based
[32] = Permeability of the compound at pH 7.4 assessed as drug retention by PAMPA assay; type: physicochemical

## CC(C)c1ccc2c(c1)CC[C@H]1[C@](C)(CNS(=O)(=O)c3c(F)c(F)c(F)c(F)c3F)CCC[C@]21C
MDA-MB-231 [1]
  EC50: 9 µM
MDA-MB-231 [2]
  Activity: Active
MCF7
  Activity: inactive
[3]
  half-life: 55.8 min
[4]
  half-life: 30.6 min
[5]
  CLint scaled: 22.3 mL/min/kg
[6]
  CLint scaled: 112 mL/min/kg
[7]
  fraction unbound: 0.052
[8]
  fraction unbound: 0.007
[9]
  half-life: 406 min
[10]
  half-life: 2260 min
[11]
  Papp: 62.5 ×10⁻⁶ cm/s
[12]
  Papp A→B: 1.96 ×10⁻⁶ cm/s
[13]
  Papp B→A: 1.57 ×10⁻⁶ cm/s
[14]
  efflux ratio: 0.8
MDA-MB-231 [15]
  Activity: 61.26%
MDA-MB-231 [16]
  Activity: 18.37%
MDA-MB-231 [17]
  Activity: 20.37%
MDA-MB-231 [18]
  Activity: tde
MDA-MB-231 [19]
  Activity: 0.5%
MDA-MB-231 [20]
  Activity: 16.7%
MDA-MB-231 [21]
  Activity: 61.5%
MDA-MB-231 [22]
  Activity: 21.3%
MDA-MB-231 [23]
  Activity: tde
MDA-MB-231 [24]
  Activity: Active
MDA-MB-231 [25]
  Activity: Active
MDA-MB-231 [26]
  Activity: Active
MDA-MB-231 [27]
  Activity: Active
MDA-MB-231 [28]
  Activity: Active
MDA-MB-231 [29]
  Activity: Active
MDA-MB-231 [30]
  Activity: Active
MDA-MB-231 [31]
  Activity: Active
[32]
  permeability: 60.4%
